This passage reports Activity, Ki and half-life results from ChEMBL document CHEMBL4196195, “( R)- N-(1-Methyl-2-hydroxyethyl)-13-( S)-methyl-arachidonamide (AMG315): A Novel Chiral Potent Endocannabinoid Ligand with Stability to Metabolizing Enzymes” (J Med Chem, 2018).

Data set [1] concerns Mus musculus. The data set can be described thus: Effect on mechanical paw withdrawal threshold of contralateral paw in CD1 mouse model of CFA-induced inflammatory pain at 5 mg/kg, ip measured at 10 to 120 mins post injection. The data set is classed as ADME, organism-based. The following applies: in vivo. The gist of the method:
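Wild-type CD1 or CB1 KO (CD1 background) adult male mice. Unilateral intraplantar CFA:saline 1:1 (20 μL) into right hind paw, 48 h before ip dosing (5 mL/kg); vehicle controls. Threshold of the uninjected contralateral paw measured by electronic von Frey (90 g probe), duplicate readings averaged, at 10, 30, 60, 120 min post-dose. Two-way mixed ANOVA.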

In data set [2] the target is T1, Cannabinoid receptor 1 (Rattus norvegicus, UniProt P20272). The data set is described as follows: Displacement of [3H]CP-55,940 from CB1 receptor in rat brain membranes in absence of FAAH inhibitor PMSF by radioligand binding assay. The data set is classed as cell membranes, Membrane. On the technique in general: Displacement assays read how much labelled ligand stays bound in the presence of the test substance.

Data set [3] deals with Mus musculus. The data set is described as follows: Antiallodynic activity in CD1 mouse model of CFA-induced inflammatory pain assessed as increase in CFA-reduced mechanical paw withdrawal threshold at 5 mg/kg, ip measured up to 30 mins post injection. It counts as functional, organism-based. The gist of the method:
(§1)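 Adult male mice (39 ± 10 g), wild-type CD1 or CB1 KO on CD1 background, single housed. CFA:saline 1:1 (20 μL) injected intraplantar into right hind paw; 48 h allowed before dosing. Drug given ip in 5 mL/kg, vehicle group included. Electronic von Frey (90 g probe) after ≥30 min habituation, read in duplicate per paw, at baseline, 48 h post-CFA and 10, 30, 60, 120 min post-dose. Two-way mixed ANOVA with Bonferroni post hoc tests.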

In data set [4] the target is T1, Cannabinoid receptor 1. The data set can be described thus: Displacement of [3H]CP-55,940 from CB1 receptor in rat brain membranes in presence of FAAH inhibitor PMSF by radioligand binding assay. The data set is classed as cell membranes, Membrane.
Data set [5] concerns the target T2, FAAH (fatty-acid amide hydrolase 1) (Homo sapiens, UniProt O00519).
T2 sequence (O00519 whole entry): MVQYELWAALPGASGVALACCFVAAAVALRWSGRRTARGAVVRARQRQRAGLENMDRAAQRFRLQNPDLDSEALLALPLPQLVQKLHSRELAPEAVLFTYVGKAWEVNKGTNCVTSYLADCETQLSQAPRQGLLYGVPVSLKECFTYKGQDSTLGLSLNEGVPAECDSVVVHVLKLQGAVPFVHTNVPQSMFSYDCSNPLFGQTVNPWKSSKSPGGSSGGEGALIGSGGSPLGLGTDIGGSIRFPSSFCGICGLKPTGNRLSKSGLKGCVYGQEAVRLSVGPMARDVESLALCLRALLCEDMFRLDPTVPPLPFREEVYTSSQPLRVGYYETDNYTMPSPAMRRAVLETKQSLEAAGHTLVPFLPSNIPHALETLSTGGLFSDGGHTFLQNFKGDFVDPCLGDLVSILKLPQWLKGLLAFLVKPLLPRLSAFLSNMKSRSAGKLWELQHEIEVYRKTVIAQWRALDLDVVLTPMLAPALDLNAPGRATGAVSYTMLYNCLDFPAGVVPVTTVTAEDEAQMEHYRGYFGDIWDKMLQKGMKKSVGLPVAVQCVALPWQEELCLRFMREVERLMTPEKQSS
The data set is described as follows: Stability assessed as human FAAH-mediated compound hydrolysis by LC-MS/MS analysis. The data set is classed as ADME. The following applies: human FAAH (fatty-acid amide hydrolase 1), read-out: Stability. The gist of the method:
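Expressed, partially purified rat or human FAAH incubated with compound, or AEA as reference substrate, for 30 min. Aliquots at time points quenched in acetonitrile to precipitate protein. Remaining compound measured by LC-MS/MS on a cyano column with 10 mM ammonium acetate pH 7.3/methanol at 0.5 mL/min.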

Data set [6] addresses T3, MGL (monoglyceride lipase) (Homo sapiens, UniProt Q99685).
T3 sequence (Q99685 whole entry): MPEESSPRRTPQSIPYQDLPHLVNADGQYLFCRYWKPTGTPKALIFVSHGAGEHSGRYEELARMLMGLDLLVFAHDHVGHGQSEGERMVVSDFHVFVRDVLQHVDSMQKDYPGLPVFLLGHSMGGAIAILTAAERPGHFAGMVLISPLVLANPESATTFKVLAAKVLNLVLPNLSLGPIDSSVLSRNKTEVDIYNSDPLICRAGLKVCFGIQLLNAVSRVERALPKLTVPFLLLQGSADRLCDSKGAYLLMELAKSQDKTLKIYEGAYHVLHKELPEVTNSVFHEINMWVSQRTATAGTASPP
The data set can be described thus: Stability assessed as human MGL-mediated compound hydrolysis by HPLC analysis. It counts as ADME. The following applies: read-out: Stability. The gist of the method: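 Human MGL or ABHD6 expressed in E. coli BL21(DE3); cell lysate in 150 mM NaCl, 50 mM Tris, 1% Triton X-100, pH 8.0. Lysate (0.5 µg total protein) incubated at 37 °C with compound or 2-AG reference for 30 min. Samples at 0–30 min quenched in acetonitrile. Analysed by C18 reversed-phase HPLC with UV at 204 nm against external standards.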

The subject of data set [7] is Mus musculus. The data set can be described thus: Antiallodynic activity in CD1 mouse model of CFA-induced inflammatory pain assessed as increase in CFA-reduced mechanical paw withdrawal threshold at 5 mg/kg, ip measured at 120 mins post injection. The data set is classed as functional, organism-based. The gist of the method:
as §1

Activity calls are given as the source filed them.

T1 sequence (P20272 whole entry): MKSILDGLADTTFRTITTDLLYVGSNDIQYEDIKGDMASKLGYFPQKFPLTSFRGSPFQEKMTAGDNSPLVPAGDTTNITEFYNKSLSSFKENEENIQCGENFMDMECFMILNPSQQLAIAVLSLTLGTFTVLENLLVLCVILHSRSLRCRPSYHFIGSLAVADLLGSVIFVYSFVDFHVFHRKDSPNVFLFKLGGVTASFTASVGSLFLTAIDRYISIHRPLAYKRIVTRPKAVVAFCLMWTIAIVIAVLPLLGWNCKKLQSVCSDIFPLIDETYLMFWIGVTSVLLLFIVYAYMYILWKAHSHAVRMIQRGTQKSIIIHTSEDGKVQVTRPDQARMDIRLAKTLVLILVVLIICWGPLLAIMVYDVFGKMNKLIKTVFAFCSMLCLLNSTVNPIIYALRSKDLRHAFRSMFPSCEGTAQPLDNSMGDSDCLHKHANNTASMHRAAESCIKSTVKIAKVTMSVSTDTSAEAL

As usually defined, the Ki is the equilibrium dissociation constant of an inhibitor or competing ligand from its target. For the molecule `CCCCC/C=C\[C@H](C)/C=C\C/C=C\C/C=C\CCCC(=O)N[C@H](C)CO`, the Activity result in the data set on Mus musculus [1] is recorded as “Non-Toxic”. For the same molecule, the Ki at Cannabinoid receptor 1 [2] is 7.8 nM; on Cannabinoid receptor 1 [4], 8.9 nM. In the data set on Mus musculus [3], the result was Active. For the same molecule, the half-life in data set [5] and in data set [6] was 30 min throughout. For the same molecule, the outcome in the data set with Mus musculus [7] was inactive.
